# Pemphigus Ab inh = blocks pemphigus antibody binding to human desmoglein-3 | AID 588358 | P32926 | 0.48% of 310,000 active | DSG3-coupled beads, scFv-anti-DSG3-GFP binding, flow cytometry; stronger effect = lower value | binding (percent of control), % at 10 µM;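 active = binding more than 3 SD below its plate's average and above zero; inconclusive = below that plate limit but binding exactly zero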;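 also: hits lower antibody fragment binding to DSG3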
# GASC-1 inh = inhibitors of human GASC-1 (JMJD2C) demethylase; Q9H3R0; GST-JMJD2C(1-420) H3K9me3 demethylation, DELFIA europium; inhibition, % at 2.35 µM; 0.069% of 330,000 active; AID 2099;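 active = more than half of a compound's replicate wells show inhibition beyond 50%, single wells judged on their own value; inconclusive = some, but no more than half, of replicates pass 50% inhibition; inactive = no replicate passes 50% inhibition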;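 also: signal counts dimethyl H3K9 product captured on neutravidin plate; 0% = median of DMSO wells and 100% = 0.3 times that DMSO median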
# T cell modulator = modulates CD8 T cell binding to vesicles; AID 2052; response (vesicle binding), % at 7 µM; 0.068% of 330,000 active; 2C CD8+ T cell-vesicle binding, flow cytometry; stronger effect = lower value;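 active = response, share of CD8 T cells binding vesicles, and their 90th percentile fluorescence all below set limits, cut at about 80% in these data, passing the limit was not always enough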;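 also: values below 100% mean blocked vesicle binding to the CD8+ T cells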
#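 material = purified 2C TCR transgenic mouse naive CD8+ T cells | controls = Unloaded micro-vesicles (low), QL9 vesicles with 0.7% DMSO (high) | detection = cytometric PE anti-B7-1 and Alexa647 anti-CD8 signals after 1% paraformaldehyde fixation | incubation = binding step 1.5 h, 37 °C, antibody labelling 20 min, ice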
# HDAC3 inhib = human HDAC3 inhibition | O15379 | recombinant HDAC3, fluorogenic peptide/trypsin coupled, fluorescence | inhibition, % at 8.3 µM | 0.15% of 320,000 active | AID 2718; in the data active = inhibition above about 26%, passing the limit was not always enough; inconclusive = no clear call, values can overlap the other calls
# Arrestin-AP2 inh = inhibitors of human beta-arrestin and AP2 interaction. inhibition, % at 10 µM. FITC-arrestin peptide / GST-AP2 beads, flow cytometry; AP2 beta2 appendage carries R879A mutation. 0.31% of 340,000 active;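 active = inhibition above a set limit, near 3 SD of compounds lacking own fluorescence, cut at about 54% in these data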;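 also: plate controls were DMSO wells for no effect and 5 µM unlabelled arrestin peptide for full effect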
#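 system = GST-tagged AP2 beta2-adaptin appendage (R879A) on 4 µm glutathione beads | reagent = FITC-labelled arrestin peptide probe, 50 nM final | schedule = compound with beads 12 min RT, then probe 1 h RT | signal = HyperCyt-sampled flow cytometry, FL1 channel, ex 488/em 535 nm | read-out = percent response from loss of bead-bound FITC fluorescence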
# LANA-H2A inh = blocks KSHV LANA binding to histone H2A/H2B | Q9QR71 | cell-free LANA-H2A/H2B peptide, fluorescence polarization | inhibition, % (test concentration not listed) | 0.6% of 320,000 active; in the data active = inhibition mostly above about 10%, no sharp cut-off; inactive = mostly below about 6.7%
# * marks the source's active call; other numbers are inactive results; i = inactive; ? = inconclusive; · = no result shown. Compounds with a hit are over-represented: about 1.6% of the library has one in this group of screens.
SMILES,Pemphigus Ab inh,GASC-1 inh,T cell modulator,HDAC3 inhib,Arrestin-AP2 inh,LANA-H2A inh
CCCCCCC(=O)N(O)C1CC(=O)N(Cc2ccccc2)C1=O (stereo not drawn),96,-21,256,78*,-2,4
CC(=O)n1nc(-c2ccccc2)nc1NCc1ccc(F)cc1,·,1,348,32*,13,1
CCc1ccc(C(=O)Nc2ccc(S(=O)(=O)Nc3nc(C)cc(C)n3)cc2)o1,35*,-4,149,4,-2,4
O=c1cc(OCc2ccccc2)cc[nH]1,104,-14,246,-2,30,-8
CCC(=O)N1CCc2cc(Br)cc(S(=O)(=O)NCCN3CCCC3)c21,110,2,115,1,7,-5
COc1ccc(-c2cc(C(F)F)n3ncc(C(=O)N4CCN(C)CC4)c3n2)cc1,101,2,691,-8,-1,3
CCCCN1C(=O)C2(OCCCO2)c2cccc(C)c21,100,-19,234,5,-12,18*
CC(=O)Nc1ccc(S(=O)(=O)N2CCNC(=O)C2)cc1,96,-11,440,-14,-14,1
Cc1onc(-c2c(F)cccc2Cl)c1C(=O)c1ccc(F)cc1,64*,15,323,0,36,-7
CN(c1ccc(OCC(=O)N2CCCCC2)cc1)S(=O)(=O)c1cccs1,102,64*,646,-4,7,2
Cc1ccc(C(=O)N(CC(=O)NC2CCCC2)Cc2cccs2)s1,76*,1,647,-3,-3,1
CCN(C(=O)COC(=O)COc1ccccc1Cl)c1c(N)n(Cc2ccccc2)c(=O)[nH]c1=O,·,7,626,-3,-13,-6
Cc1ccc(-c2nc(Nc3ccccc3)n[nH]2)cc1,37*,·,332,-12,13,-3
O=C(Nc1cc(Cl)ccc1Oc1ccccc1)c1cnccn1,66*,-7,190,-3,3,3
O=C(N/C(=C/c1ccc([N+](=O)[O-])cc1)C(=O)N1CCOCC1)c1ccco1,114,0,230,-17,-9,14*
CCOc1ccc(/C=C/C2=Cc3c(sc(NC(=O)CSc4n[nH]c(N)n4)c3C#N)C(C)(C)C2)cc1,81*,-1,196,11,2,-5
CCOC(=O)C1=C(c2ccccc2)NC(=O)NC1c1cc(Br)c(O)c(OC)c1 (stereo not drawn),114,-6,559,4,-4,8
COc1ccc(/C=C2\C(=O)NCC(=O)N2Cc2ccccc2)cc1,103,19,368,6,1,2
Cc1cccc(OCC(=O)Nc2ccc(S(=O)(=O)Nc3onc(C)c3C)cc2)c1C,104,11,238,1,-2,-13
COc1ccc(CC(=O)N2CCC(n3nccc3NC(=O)C3CC3)CC2)cc1,·,-12,174,7,-6,2
Fc1ccc(CSc2ncnc3c2oc2ccccc23)cc1,69*,7,241,6,8,-3
O=C1ON=C(c2ccccc2)/C1=C/c1ccc(OS(=O)(=O)c2ccccc2)cc1,90,6,347,9,9,121*
O=C(COC(=O)C1COc2ccccc2O1)Nc1ccccc1OC(F)F (stereo not drawn),92,-7,204,3,1,4
Cn1ccnc1SCC(=O)c1ccc(C#N)cc1,93,-1,i,36*,-27,3
O=C(Cn1cc(COc2c(F)c(F)c(Br)c(F)c2F)nn1)c1ccc(O)cc1,94,·,·,·,1,·
SMILES,Pemphigus Ab inh,GASC-1 inh,T cell modulator,HDAC3 inhib,Arrestin-AP2 inh,LANA-H2A inh
CC1CC1C(=O)OCC(=O)Nc1ccccc1Oc1ccccc1 (stereo not drawn),108,2,209,-13,·,35*
CCOc1ccccc1NC(=O)CCNC(=O)C1CCN(S(=O)(=O)c2ccccc2)CC1,100,·,·,·,·,·
Nn1c(SCC(=O)Nc2nccs2)nnc1-c1cccnc1,105,5,375,1,2,-1
CC(C)CN1CCN(Cc2cn(C)c3ccccc23)CC1CCO (stereo not drawn),98,13,257,-6,3,-4
COc1cc(/C=C/C(=O)O)cc(S(=O)(=O)N(C)CCO)c1OC,104,11,0.0*,3,-15,6
CCC1CCCCN1C(=O)COc1ccc2c3c(c(=O)oc2c1)CCC3 (stereo not drawn),97,1,176,-9,9,32*
CC1(C)CC(=O)C(C(C#Cc2ccccc2)C2=C(O)CC(C)(C)CC2=O)=C(O)C1,116,-22,300,-6,7,17*
NC(=O)c1ccc(N=Cc2ccc([N+](=O)[O-])s2)cc1,102,16,350,8,-1,17*
O=C(Nc1ccnn1C1CCN(C(=O)CCc2ccc(F)cc2)CC1)C1CCOC1 (stereo not drawn),114,15,382,6,14,3
O=C(Oc1ccccc1/C=C\C(=O)c1cc2ccccc2o1)c1ccccc1,124,4,226,-2,10,1
CCOC(=O)C(C(=O)OCC)c1cc(Br)c2noc3c2c1C(=O)c1ccccc1-3,101,3,241,0,94*,2
CCOC(=O)c1cc(-c2ccc(/C=N\n3cnnc3)o2)ccc1Cl,107,-5,194,13,-66,-1
O=S(=O)(NCCc1ccc(F)cc1)c1ccc(F)cc1Br,95,·,·,·,-8,·
CCOC(=O)c1[nH]c2ccccc2c1NC(=O)c1ccc2c(c1)OCO2,-8.4*,-4,636,-2,12,7
CN(C)CCOc1ccccc1Cc1ccccc1,109,-6,246,4,-3,6.1*
CCOC(=O)N1CCC(c2nc3ccccc3[nH]2)CC1,92,53*,289,2,9,14
CC(=O)Nc1ccc(S(=O)(=O)NCc2ccc3c(c2)cc(C)n3C)cc1,80*,-11,522,0,5,-7
CCOC(=O)c1ccc(NC(=O)C(=O)NCc2ccncc2)cc1,103,-3,738,1,8,-1
O=C(Nc1ccc(Cc2ccncc2)cc1)c1cccc([N+](=O)[O-])c1,90,4,91,·,2,0
